Where “and” joins values, the source holds several entries; their conditions need not be identical. Identical values can stand only once. Entries after “also recorded” stand apart in the source; their conditions may differ.
Legend:
[1] = target: HIV-2 RT-associated RNase H (Human immunodeficiency virus type 2 subtype A, UniProt P04584); assay: RNase H activity on fluorescent RNA/DNA hybrid, HIV-2 RT; type: biochemical; settings: for IC50 HIV-2 RT: RNase H activity, triplicate assays
Method in brief: (§1)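 RNase H cleavage of a fluorescent RNA/DNA hybrid was measured with recombinant E. coli-expressed RT (wild-type p66/p51 for HIV-1; same expression system for HIV-2). Test compound, from a 20 mM DMSO stock, was tested in 2-fold dilutions from 100 μM to […]. Fluorescence was read every 40 s over 30 min. Rates came from the linear portion of the curves, and dose–response curves were fitted. Assays were run in triplicate.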

[2] = target: T1, human RNase H (Homo sapiens, UniProt O60930); assay: RNase H activity on fluorescent RNA/DNA hybrid, human RNase H; type: biochemical
T1 sequence (O60930 1-286): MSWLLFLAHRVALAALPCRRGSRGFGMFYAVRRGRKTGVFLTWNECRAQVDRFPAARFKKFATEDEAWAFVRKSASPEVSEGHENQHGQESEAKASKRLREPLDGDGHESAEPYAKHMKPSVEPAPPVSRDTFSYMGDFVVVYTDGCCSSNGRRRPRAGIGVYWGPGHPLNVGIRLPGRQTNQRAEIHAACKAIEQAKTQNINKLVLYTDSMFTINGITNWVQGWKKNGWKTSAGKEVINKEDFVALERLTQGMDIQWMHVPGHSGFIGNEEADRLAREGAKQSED

[3] = target: HIV-1 RT-associated RNase H (Human immunodeficiency virus type 1 group M subtype B, UniProt P04585); assay: RNase H activity on fluorescent RNA/DNA hybrid, HIV-1 RT; type: biochemical; settings: for IC50: IC50 HIV-1 RT; for IC50 / IC50 HIV-1 RT: RNase H activity, triplicate assays
Method in brief: as §1

[4] = target: T2, E.coli RNase HI (Escherichia coli, UniProt P0A7Y4); assay: RNase H activity on fluorescent RNA/DNA hybrid, E.coli RNase H; type: biochemical; settings: for IC50: IC50 E.c. Rnase H
T2 sequence (P0A7Y4 1-155): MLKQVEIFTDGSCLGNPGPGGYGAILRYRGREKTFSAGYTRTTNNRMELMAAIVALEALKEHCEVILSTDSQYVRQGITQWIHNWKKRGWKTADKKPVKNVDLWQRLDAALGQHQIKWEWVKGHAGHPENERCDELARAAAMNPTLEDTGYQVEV

[5] = target: 12mer RNA/DNA hybrid; assay: Surface plasmon resonance binding to immobilized RNA/DNA hybrid; settings: SPR; for binding to RNA/DNA hybrid substrate: concentration range of 50 nM–10 mM
[6] = target: HIV-1 RT RNase H activity (Human immunodeficiency virus type 1 group M subtype B, UniProt P04585); assay: HIV-1 RT-catalyzed polypurine tract; type: biochemical; settings: single concentration of 50 μM
Method in brief: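 Recombinant wild-type p66/p51 HIV-1 RT was expressed in E. coli. The substrate was a 5′[32P]-labeled HIV-1 PPT RNA primer, extended at its 3′ end by five deoxynucleotides, hybridized to its DNA complement. Test compound was diluted from a 20 mM DMSO stock into reaction buffer and tested at 50 μM. Controls were no inhibitor and DMSO alone. PPT hydrolysis products were assessed qualitatively.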

[7] = tested on: HIV-1 infection; assay: Cellular models of HIV-1 infection; type: cell-based
[8] = target: HIV-1 RT DNA polymerase (Human immunodeficiency virus type 1 group M subtype B, UniProt P04585); assay: DNA-dependent DNA polymerase activity of HIV-1 RT; type: biochemical; settings: single concentration of 50 μM
[9] = target: HIV-2 RT DNA polymerase (Human immunodeficiency virus type 2 subtype A, UniProt P04584); assay: DNA polymerase activity of HIV-2 RT; type: biochemical; settings: 50 μM
Chain of HIV-2 RT DNA polymerase (P04584 613-1171 limits assumed): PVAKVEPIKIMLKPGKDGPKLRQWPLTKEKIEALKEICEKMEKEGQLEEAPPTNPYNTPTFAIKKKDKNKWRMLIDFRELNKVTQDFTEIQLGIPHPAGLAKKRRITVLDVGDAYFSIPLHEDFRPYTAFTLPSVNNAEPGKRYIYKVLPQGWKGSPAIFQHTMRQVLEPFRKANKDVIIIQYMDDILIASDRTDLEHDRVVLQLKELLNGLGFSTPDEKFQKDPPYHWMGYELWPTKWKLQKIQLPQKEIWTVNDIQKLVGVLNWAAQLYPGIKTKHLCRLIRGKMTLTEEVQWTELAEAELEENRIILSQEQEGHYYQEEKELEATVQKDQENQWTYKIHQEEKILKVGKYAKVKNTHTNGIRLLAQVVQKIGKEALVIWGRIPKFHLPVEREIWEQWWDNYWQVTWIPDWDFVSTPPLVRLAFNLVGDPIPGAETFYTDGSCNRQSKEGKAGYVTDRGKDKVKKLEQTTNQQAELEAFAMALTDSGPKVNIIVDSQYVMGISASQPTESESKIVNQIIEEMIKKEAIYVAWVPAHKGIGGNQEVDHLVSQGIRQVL
Chain of HIV-2 RT DNA polymerase (P04584 613-1051 partner limits assumed): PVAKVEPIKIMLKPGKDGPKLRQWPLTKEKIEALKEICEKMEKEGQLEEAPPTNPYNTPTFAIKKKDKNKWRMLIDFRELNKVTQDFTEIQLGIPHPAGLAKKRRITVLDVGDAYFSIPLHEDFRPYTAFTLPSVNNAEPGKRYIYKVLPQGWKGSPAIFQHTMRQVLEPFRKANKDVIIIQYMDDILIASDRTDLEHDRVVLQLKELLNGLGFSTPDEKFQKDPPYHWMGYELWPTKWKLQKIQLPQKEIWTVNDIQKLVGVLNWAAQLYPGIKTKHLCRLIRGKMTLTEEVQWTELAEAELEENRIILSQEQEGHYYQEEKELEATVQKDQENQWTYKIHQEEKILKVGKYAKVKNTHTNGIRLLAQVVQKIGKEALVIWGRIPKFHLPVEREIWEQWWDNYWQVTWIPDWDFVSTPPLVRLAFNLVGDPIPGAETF

Chain of HIV-2 RT-associated RNase H (P04584 613-1171 limits assumed): as the sequence (P04584 613-1171 limits assumed) above
Chain of HIV-2 RT-associated RNase H (P04584 613-1051 partner limits assumed): as the sequence (P04584 613-1051 partner limits assumed) above

Structure (SMILES)	IC50 [1] [µM]	IC50 [2] [µM]	IC50 [3]	IC50 ([4]; triplicate assays)	binding to RNA/DNA hybrid substrate [5]	also measured
CC(C)=CCc1ccc(=O)c(O)cc1C(C)C [Nootkatin, 2-hydroxy-5-(3-methyl-2-butenyl)-4-(1-methylethyl)-2,4,6-cycloheptatrien-1-one]	> 100	25	> 100 µM	> 100 µM	–	–
CC[n+]1c(-c2ccccc2)c2cc(N)ccc2c2ccc(N)cc21 [ethidium bromide, reference compound]	–	–	–	–	–	Kd ([5]; read-out: Kd for intercalation into RNA/DNA hybrid, 25°C): ~1.5 µM
CC(C)c1cccc(=O)c(O)c1 [β-Thujaplicin, 2-hydroxy-4-(1-methylethyl)-2,4,6-cycloheptatrien-1-one]	> 100	> 100	> 100 µM	> 100 µM	do not bind	IC50 HIV-2 RT [1]: completely inactive; IC50 Hu Rnase H ([2]; triplicate assays): completely inactive; IC50 HIV-1 RT [3]: completely inactive; IC50 E.c. Rnase H ([4]; triplicate assays): completely inactive
CC(C)c1ccccc(=O)c1O [α-Thujaplicin, 2-hydroxy-3-(1-methylethyl)-2,4,6-cycloheptatrien-1-one]	33	12	50 µM	> 100 µM	do not bind	–
O=c1cccccc1O [Tropolone, 2-hydroxy-2,4,6-cycloheptatrien-1-one]	> 100	3	> 100 µM	> 100 µM	–	–
CC(C)c1ccc(O)c(=O)cc1 [γ-Thujaplicin, 2-hydroxy-5-1(methylethyl)-2,4,6-cycloheptatrien-1-one]	> 100	2	> 100 µM	> 100 µM	–	IC50 HIV-2 RT [1]: failed to inhibit; IC50 HIV-1 RT [3]: failed to inhibit
CC(C)c1ccc(O)c(=O)c(O)c1 [β-Thujaplicinol, 2,7-dihydroxy-4-1(methylethyl)-2,4,6-cycloheptatrien-1-one]	0.77	–	0.2 µM and 0.21 µM	~50 µM and 50 µM	do not bind	inhibition of PPT processing [6]: almost complete inhibition; activity in cellular models of HIV-1 infection [7]: inactive; Ki [3]: 0.2 ± 0.07 µM; mode of inhibition of HIV-1 RT/RNase H ([3]; non-linear fitting): mixed-type inhibition; inhibition of DNA-dependent DNA polymerase activity of HIV-1 RT [8]: failed to inhibit; also recorded: without affecting; also recorded: do not inhibit; also recorded: unaffected; E.coli RNase H less sensitive than HIV-1 RNase H [4]: ~250 fold; inhibition of DNA polymerase activity of HIV-2 RT [9]: without affecting; also recorded: unaffected

Source: PMC552956 (Nucleic Acids Research, 2005)
